Reference: publication PMC11223199 (ACS Omega, 2024)

Legend:
DeHa4 = test: fluoride ion probe, Lineweaver-Burk; format: biochemical, Delftia acidovorans; details: pH 7, PBS, 37 °C, 28 h
Outline: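 Cobalt-affinity-purified enzyme from E. coli BL21 DE3 (pET15b), 250 μg in 0.5 mL with MFA (0.4–3 mM) or DFA (10–120 mM), 28 h, 250 rpm. Samples diluted in low-level TISAB and water, then read by fluoride electrode against NaF calibration (0–20 μM, second-order polynomial fit). Product equals fluoride for MFA and half of fluoride for DFA. Velocity is product per hour. 4–6 independent runs.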

DeHa2 = target: T1, DeHa2 (Delftia acidovorans, UniProt Q7DI63); test: fluoride ion probe, Lineweaver-Burk; format: biochemical; details: pH 7, PBS, 37 °C, 28 h
T1 sequence (Q7DI63 1-224): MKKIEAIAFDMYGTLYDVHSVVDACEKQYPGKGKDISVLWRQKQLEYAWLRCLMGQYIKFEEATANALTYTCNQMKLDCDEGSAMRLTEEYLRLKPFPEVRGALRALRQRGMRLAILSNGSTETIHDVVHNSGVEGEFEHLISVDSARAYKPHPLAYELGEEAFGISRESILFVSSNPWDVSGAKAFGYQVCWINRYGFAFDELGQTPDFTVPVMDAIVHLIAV

Row | SMILES | Km (DeHa4) [mM] | Km (DeHa2) [mM]
1 | O=C(O)C(F)F [DFA, difluoroacetate] | 39 ± 2.36 | –
2 | O=C(O)CF [MFA, monofluoroacetate] | 2.19 ± 0.37 | 5.47 ± 1.54
